Sampled rows, rich in hits. Any-hit rate of the full collection: about 1.9%.
LMPTP block: LMPTP (human) inhibition; P24666; recombinant LMPTP-A, OMFP fluorogenic substrate, fluorescence intensity; inhibition, % at 20 µM; actives 0.22% (n = 360,000);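 active means compounds that cut the enzyme signal by at least half of the control window in the single-dose screen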;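 further: plate controls were DMSO wells with enzyme plus substrate for no effect and substrate without enzyme for full effect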
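Material: LMPTP-A; amount: 0.625 nM enzyme; doses: single 20 µM dose; times: reaction 50 min, room temperature, dark; technique: fluorescence intensity of OMFP turnover product; benchmarks: no-enzyme and uninhibited controls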
SUMO1 PPI mod: modulators of human SUMO1-mediated protein-protein interactions; P63165; SUMO1 binding to a labelled peptide, TR-FRET, 1 h; inhibition, % at 20 µM; actives 0.33% (n = 360,000); AID 602429; in the data active means inhibition above about 37%
CSN inh: CSN deneddylation inhibition; Q92905; Purified CSN, SCF-Nedd8-OG deneddylation, fluorescence polarization; inhibition, % at 12.5 µM; actives 0.38% (n = 360,000); AID 651999;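 active means pattern-corrected inhibition above about 35%, with an unprinted fluorescence ratio check between 0.5 and 1.5, limit read from the data, passing the limit was not always enough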;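 further: 0% = enzyme with substrate and 100% = substrate without enzyme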
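Material: purified human Csn5 enzyme expressed in HEK293T cells / Medium: Tris buffer pH 7.5, NaCl, DTT, Tween-20, trehalose, ovalbumin / Compound dosing: 12.5 µM single point / Schedule: 90 min incubation of compound, enzyme and substrate at room temperature / Signal: fluorescence polarization of the substrate / Control set: no-enzyme wells high, enzyme-with-substrate wells low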
DNMT1 inh: blocks human DNA methyltransferase DNMT1; AID 588458; P26358; inhibition (reported as % activation of signal), % at 10 µM; DNMT1 molecular beacon, Hinp1I cleavage, fluorescence; actives 0.83% (n = 360,000); in the data active means inhibition above about 50%
Target sequence (P26358 504-1616 limits assumed): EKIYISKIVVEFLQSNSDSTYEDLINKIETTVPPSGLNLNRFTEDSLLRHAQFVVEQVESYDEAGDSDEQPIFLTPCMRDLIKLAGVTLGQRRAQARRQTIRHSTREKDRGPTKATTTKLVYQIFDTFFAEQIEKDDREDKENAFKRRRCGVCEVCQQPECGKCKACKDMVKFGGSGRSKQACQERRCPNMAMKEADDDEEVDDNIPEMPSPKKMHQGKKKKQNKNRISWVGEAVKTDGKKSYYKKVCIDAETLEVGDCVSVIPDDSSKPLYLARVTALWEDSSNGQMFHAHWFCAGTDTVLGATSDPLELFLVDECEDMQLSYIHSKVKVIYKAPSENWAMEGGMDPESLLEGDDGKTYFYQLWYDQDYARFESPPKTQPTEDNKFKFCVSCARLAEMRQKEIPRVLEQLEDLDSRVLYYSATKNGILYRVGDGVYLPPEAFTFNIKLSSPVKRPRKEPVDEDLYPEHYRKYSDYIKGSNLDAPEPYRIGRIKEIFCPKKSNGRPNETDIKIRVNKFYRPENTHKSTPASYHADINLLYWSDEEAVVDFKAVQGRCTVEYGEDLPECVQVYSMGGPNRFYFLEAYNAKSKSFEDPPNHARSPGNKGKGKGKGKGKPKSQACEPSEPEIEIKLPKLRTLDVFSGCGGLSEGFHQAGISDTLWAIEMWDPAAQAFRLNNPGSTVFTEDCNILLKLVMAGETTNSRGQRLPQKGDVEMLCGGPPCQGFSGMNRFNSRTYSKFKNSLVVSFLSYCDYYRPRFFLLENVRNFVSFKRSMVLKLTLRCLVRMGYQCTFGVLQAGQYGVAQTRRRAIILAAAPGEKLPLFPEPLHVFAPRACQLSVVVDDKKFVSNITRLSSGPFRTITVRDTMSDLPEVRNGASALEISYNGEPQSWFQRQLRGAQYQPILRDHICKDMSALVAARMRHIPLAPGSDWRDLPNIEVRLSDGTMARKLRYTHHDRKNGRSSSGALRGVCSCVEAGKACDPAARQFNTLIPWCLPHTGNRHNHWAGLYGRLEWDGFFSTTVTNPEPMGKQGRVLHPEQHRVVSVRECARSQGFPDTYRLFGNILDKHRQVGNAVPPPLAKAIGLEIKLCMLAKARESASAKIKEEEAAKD
STEP block: inhibitors of human striatal-enriched phosphatase STEP. recombinant STEP, OMFP fluorogenic substrate, fluorescence. inhibition, % at 20 µM. actives 0.25% (n = 360,000). AID 588621;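 active means inhibition at 20 µM, scaled per plate between control wells, above about 37%, limit read from the data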;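 further: 0% = DMSO with enzyme and substrate and 100% = substrate only without enzyme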
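System: STEP phosphatase, cell-free reaction; Buffer or medium: Bis-Tris pH 6.0 buffer with DTT, detergent; Incubation: 20 min at room temperature, dark; Measured by: fluorescence, 480/540 nm.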
Scp1 inh: blocks human Scp-1 phosphatase activity; Q9GZU7; Recombinant Scp1, phosphopeptide, malachite green phosphate absorbance; inhibition, % at 20 µM; actives 0.88% (n = 340,000);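 active means inhibition above about 50% at 20 µM, limit read from the data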;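 further: plate controls were DMSO wells with enzyme for no effect and wells lacking enzyme for full effect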
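Test system: SCP-1 catalytic domain; Buffer or medium: Acidic Tris acetate buffer with magnesium and detergent; Also added: Phosphorylated 17-residue peptide substrate; Compound: single 20 µM dose, 1% DMSO; Schedule: enzyme reaction 45 min at room temperature, colour 5 min, stabilisation 30 min; Signal: Phosphate-binding colour reagent, absorbance read at 630 nm.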
An asterisk follows results filed as active; nt = no result shown.

SMILES	LMPTP block	SUMO1 PPI mod	CSN inh	DNMT1 inh	STEP block	Scp1 inh
COc1cc(S(=O)(=O)N2CCN(c3ccccn3)CC2)ccc1Br	1	1	-2	-4	0	-4
COc1ccc2[nH]c3nc(SCC(=O)NNC(=O)c4ccc(OC)c(OC)c4)nnc3c2c1	1	-4	-2	-3	6	4
Cc1cc(=O)oc2cc(OCC(=O)N/N=C/c3cc([N+](=O)[O-])ccc3O)ccc12	71*	7	-3	20	94*	30
CC(=O)Nc1ccc(OCC(O)Cn2nc(C)c(C)c2C)cc1 (stereo not drawn)	-1	0	6	-1	-4	-6
O=S(=O)(O)c1cc(O)c(N=Nc2ccc(O)cc2O)c2ccccc12	50	44*	32	55*	10	61*
Oc1ccc(N=Cc2ccc(O)c(O)c2)cc1	14	51*	12	65*	10	3
COc1ccc(C2C(C(=O)c3ccccc3)N3c4ccccc4C=CC3C2[N+](=O)[O-])cc1 (stereo not drawn)	4	-23	37*	1	-3	-8
CCc1nc(NC(=O)NS(=O)(=O)c2ccccc2C(=O)OC)nc(OC)n1	-2	10	-3	0	-2	-5
CC1CC(C)C[N+](=C2C=C(N3CCCC3)CC(C)(C)C2)C1 (stereo not drawn)	0	2	-2	5	0	96*
Cn1c(=O)c(NCCc2ccccc2)c2c3c(cccc31)C(=O)c1ccccc1-2	-18	-43	-82	76*	-166	-11
O=C(COc1ccc2c3c(c(=O)oc2c1)CCC3)Nc1ccccn1	0	51*	-1	-14	3	-11
Nc1nnc(CCOc2ccccc2Cl)s1	-1	0	1	2	-3	0
c1ccc(CNc2c3ccccc3nc3ccccc23)cc1	61*	-22	-5	67*	2	-11
Cn1c(=O)c(NCCO)c2c3c(cccc31)C(=O)c1ccccc1-2	-14	-43	-75	142*	-171	-8
S=C(Nc1ccc(Cl)cc1)N1CCOCC1	1	-3	42*	0	-1	-1
Cc1ccc(OCC(=O)Nc2sc3c(c2C#N)CC(C)(C)NC3(C)C)cc1	0	-1	5	-1	3	-5
COc1ccc(C)cc1N(CC(=O)N1CCCC1)S(C)(=O)=O	0	2	70*	-5	0	-6
O=C1NC[C@H](c2ccccc2)N(CCC23CC4CC(CC(C4)C2)C3)C1=O	2	32	74*	-9	5	5
O=C1CCCCC1Nc1ccc(Br)cc1 (stereo not drawn)	0	-7	-6	-5	-1	-10
CCOc1ccc(S(=O)(=O)N2Cc3ccccc3CC2C(=O)O)cc1 (stereo not drawn)	0	-6	-3	-3	1	-6
COCC(=O)N/N=C/c1ccc(Sc2nc3ccccc3s2)o1	-1	-27	-1	5	-2	-7
Cc1ccc(-c2cc(C#N)c(=O)n(Cc3c(Cl)cccc3Cl)c2)cc1	0	42*	-4	8	-3	-3
Oc1ccc(NCc2ccccc2OCc2ccccc2F)cc1	16	59*	32	-42	10	-6
CC(=O)c1ccc(NC(=O)c2ccc(CNc3c(N4CCCC4)c(=O)c3=O)cc2)cc1	0	0	-1	1	2	-7
C[C@@H]1CN([C@H](C)CO)C(=O)CCCn2cc(nn2)CO[C@H]1CN(C)C(=O)Nc1ccnc(N2CCOCC2)c1	14	108*	0	2	3	nt
SMILES	LMPTP block	SUMO1 PPI mod	CSN inh	DNMT1 inh	STEP block	Scp1 inh
CCOc1ccc(C2C(C(=O)c3ccco3)=C(O)C(=O)N2CCCn2ccnc2)cc1OC (stereo not drawn)	-2	47*	-3	1	-2	-3
CCN(c1ccccc1)S(=O)(=O)c1ccc(Oc2ccc(C(C)=O)cc2OC)nc1	2	6	-3	-5	-3	-10
COc1ccc(/C=C2\SC(=O)N(CC(=O)Nc3cccc(C)c3)C2=O)cc1O	0	-4	-2	-7	1	3
COC(=O)C(C)NC(=S)N1CCN(c2c(F)cc3c(=O)c(C(=O)O)cn(C4CC4)c3c2OC)CC1C (stereo not drawn)	6	0	-1	0	4	-13
O=C(O)CSc1ncnc2sc(-c3ccccc3)cc12	0	-12	6	-1	-3	0
CCOC(=O)/C=C1\CC(C(=O)OCC)Oc2ccccc21 (stereo not drawn)	-2	-7	0	4	-2	1
CN(C)C(=O)CCCCCCCCC(=O)N(C)C	-3	1	1	0	-1	0
CCN(CC(=O)Nc1cc(Cl)ccc1C)C(=O)c1ccc2c(=O)n3c(nc2c1)CCC3	-1	8	2	6	-1	5
Cc1ccc(CNc2nc3c([nH]2)c(=O)n(C)c(=O)n3C)cc1	-1	50*	0	0	-8	0
CCOC(=O)C1CCN(S(=O)(=O)c2ccc3c(c2)CC(=O)N3C)CC1	-1	-1	3	-4	0	69*
CCOC(=O)Cc1cc(=O)n(-c2nc3ccccc3s2)[nH]1	0	38*	13	7	2	-5
CS(=O)(=O)n1nc(C(=O)N2CCOCC2)nc1N	0	3	1	6	0	-4
Cc1cc(=O)oc2c1c(C)nn2-c1nn[nH]n1	-3	3	2	1	-1	68*
CC1(O)N(CCC(=O)Nc2cccc(F)c2)C(=O)OC12CCCCC2 (stereo not drawn)	-1	5	-1	1	0	0
CCN1C(=O)/C(=C\c2cn(-c3ccccc3)nc2-c2cccnc2)SC1=S	0	8	-4	53*	-1	6
CCOc1ccc(OCC)c(NC(=O)c2ccc(CNc3c(N4CCCC4)c(=O)c3=O)cc2)c1	0	0	2	-5	0	-3
Cc1ccc(NC(=O)N/C=C/c2ccco2)cc1C	1	15	9	57*	2	-6
COc1ccc(O)c(C(=O)c2cc(SCC(=O)O)c3nc4sc5c(c4c(=O)n3c2)CCCC5)c1	16	42*	25	15	15	34
NS(=O)(=O)c1ccc(CNC(=O)COc2ccc3c4c(c(=O)oc3c2)CCCC4)cc1	0	63*	-2	-1	3	-1
O=C(CNc1ccc(Cl)c(C(F)(F)F)c1)N1CCN(S(=O)(=O)c2ccccc2)CC1	2	0	-4	-1	2	69*
CC(=O)Nc1ccc(S(=O)(=O)NCCSCc2ccco2)cc1	2	16	4	-4	-1	3

High-throughput results deposited in PubChem BioAssay by Sanford-Burnham Center for Chemical Genomics.
